Legend:
Format in all cases: functional
[1] = system: Cladosporium cucumerinum; test: Antifungal activity against Cladosporium cucumerinum assessed as inhibition of mycelium growth at 50 mg/L at 26 degC measured after 72 hr
How it was run: (§1)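 Mycelium growth assay on agar. 1 mL test solution (50 mg/L) was poured into a 9 cm plate with 9 mL agar medium. Controls used sterile water in its place. A 4 mm plug from the margin of an actively growing colony was placed in the centre and incubated at 26 °C. Hyphal diameter was measured over 72 h, in triplicate. Inhibition % = (control diameter − treated diameter)/control diameter.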

[2] = system: Mycosphaerella arachidis; test: Antifungal activity against Mycosphaerella arachidis assessed as inhibition of mycelium growth at 50 mg/L at 26 degC measured after 72 hr; how it was run: as §1
[3] = system: Botryosphaeria berengeriana; test: Antifungal activity against Botryosphaeria berengeriana assessed as inhibition of mycelium growth at 50 mg/L at 26 degC measured after 72 hr; how it was run: as §1
[4] = system: Brassica napus; test: Herbicidal activity against rape Brassica napus (oilseed rape) assessed as herbicidal damage at 1.5 kg/ha measured after postemergence treatment; settings: post-emergence
How it was run: (§2)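 Seeds were sown in 6 cm boxes of artificial mixed soil, covered with plastic film until emergence, and grown in a greenhouse. Sprays were applied right after sowing (preemergence) or after the first true leaf expanded (postemergence). Controls received the same amount of water/DMF/Tween 20. Above-ground fresh weight was taken 10 days after treatment, in triplicate, as % damage versus control.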

[5] = system: Fusarium graminearum; test: Antifungal activity against Fusarium graminearum assessed as inhibition of mycelium growth at 50 mg/L at 26 degC measured after 72 hr
How it was run: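 Mycelium growth test on agar plates: 1 mL test solution (50 mg/L) mixed with 9 mL agar medium; sterile water in place of test solution for controls. 4 mm inocula cut from margins of actively growing colonies, placed at plate centre, incubated at 26 °C; mycelium diameter measured over 72 h. Inhibition % from mean hyphal diameter against control. Triplicate.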

[6] = system: Digitaria sanguinalis; test: Herbicidal activity against hairy crabgrass Digitaria sanguinalis (hairy crabgrass) assessed as herbicidal damage at 1.5 kg/ha measured after postemergence treatment; settings: post-emergence; how it was run: as §2
[7] = system: Amaranthus retroflexus; test: Herbicidal activity against Amaranthus retroflexus assessed as herbicidal damage at 1.5 kg/ha measured after postemergence treatment; settings: post-emergence; how it was run: as §2
[8] = system: Digitaria sanguinalis; test: Herbicidal activity against hairy crabgrass Digitaria sanguinalis (hairy crabgrass) assessed as herbicidal damage at 1.5 kg/ha measured after preemergence treatment; settings: pre-emergence; how it was run: as §2
[9] = system: Amaranthus retroflexus; test: Herbicidal activity against Amaranthus retroflexus assessed as herbicidal damage at 1.5 kg/ha measured after preemergence treatment; settings: pre-emergence; how it was run: as §2
[10] = system: Brassica napus; test: Herbicidal activity against rape Brassica napus (oilseed rape) assessed as herbicidal damage at 1.5 kg/ha measured after preemergence treatment; settings: pre-emergence; how it was run: as §2
[11] = system: Medicago sativa; test: Herbicidal activity against Medicago sativa (alfalfa) assessed as herbicidal damage at 1.5 kg/ha measured after postemergence treatment; settings: post-emergence; how it was run: as §2
[12] = system: Alternaria solani; test: Antifungal activity against Alternaria solani assessed as inhibition of mycelium growth at 50 mg/L at 26 degC measured after 72 hr; how it was run: as §1
[13] = system: Tobacco mosaic virus; test: Antiviral activity against Tobacco mosaic virus (TMV) inoculated in fresh tobacco leaf at 100 mg/L by half-leaf method
How it was run: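 Half-leaf method on tobacco leaves at the 5-6 growth stage. Leaves were inoculated with TMV by juice-leaf rubbing at 5.88 × 10-2 µg/mL and cut along the main vein. One half was immersed in test solution and the other in double distilled water for 20 min, then cultured at 25 °C for 72 h, in triplicate. Inhibition = 100(CK − A)/CK, from average lesion counts.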

[14] = system: Medicago sativa; test: Herbicidal activity against Medicago sativa (alfalfa) assessed as herbicidal damage at 1.5 kg/ha measured after preemergence treatment; settings: pre-emergence; how it was run: as §2
[15] = system: Cucumis sativus; test: Plant growth regulatory activity in Cucumis sativus (cucumber) seed assessed as number of root at 10 mg/L at 26 degC measured after 5 days
How it was run: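 Cucumber seeds were incubated at 26 °C in the dark for 72 h, then 10 cotyledons were excised and treated. Incubation continued at 26 °C in the dark for 5 days. Roots were counted, with water-only controls, in triplicate.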

| Compound | inhibition at 50 µg/mL [1] [%] | inhibition at 50 µg/mL [2] [%] | inhibition at 50 µg/mL [3] [%] | inhibition at 1500 g/ha [4] [%] | inhibition at 50 µg/mL [5] [%] | inhibition at 1500 g/ha [6] [%] | inhibition at 1500 g/ha [7] [%] | inhibition at 1500 g/ha [8] [%] | inhibition at 1500 g/ha [9] [%] | inhibition at 1500 g/ha [10] [%] | inhibition at 1500 g/ha [11] [%] | inhibition at 50 µg/mL [12] [%] | Activity [13] [%] | inhibition at 1500 g/ha [14] [%] | Activity [15] [%] |
| --- | --- | --- | --- | --- | --- | --- | --- | --- | --- | --- | --- | --- | --- | --- | --- |
| CCOCCOC(=O)/C(C#N)=C(\NCC1CCCO1)C(C)C (stereo not given) | 0 | 28.6 | 18.2 | 97.2 | 33.3 | 100 | 100 | 40 | 3.2 | 80 | 60.5 | 14.3 | 7.2 | 20.3 | 32.5 |
| CCOCCOC(=O)/C(C#N)=C(/C)NCC1CCCO1 (stereo not given) | 13.2 | 44.6 | 9.1 | 57.9 | 10 | 7.1 | 36.4 | 5.7 | 0 | 8.5 | 28.7 | 0 | 7.5 | 11.3 | -6.6 |
| CCOCCOC(=O)/C(C#N)=C(/CC)NCC1CCCO1 (stereo not given) | 15.8 | 37.5 | 22.7 | 63.7 | 20 | 0 | 46.1 | 0 | 8.4 | 7.4 | 22.2 | 10.7 | 13.2 | 3 | 2.4 |
| CCC/C(NCC1CCCO1)=C(\C#N)C(=O)OCCOCC (stereo not given) | 10.5 | 32.1 | 4.5 | 36.3 | 23.3 | 0 | 16.4 | 0 | 0 | 0 | 19.2 | 0 | 0 | 15 | 8.4 |
| CCOCCOC(=O)/C(C#N)=C(/CC)NCc1ccco1 | 21.1 | 35.7 | 27.3 | 47.9 | 20 | 27.3 | 22.6 | 12.1 | 9.5 | 16.3 | 35.9 | 0 | 13.3 | 0 | 11.4 |
| CCOCCOC(=O)/C(C#N)=C(\NCc1ccco1)C(C)C | 13.2 | 37.5 | 22.7 | 56.3 | 23.3 | 0 | 41.9 | 37.8 | 6.3 | 3.3 | 26.3 | 17.9 | 0 | 4.5 | 2.4 |

Reference: ChEMBL document CHEMBL3046176, “Synthesis, crystal structure, and biological activities of 2-cyanoacrylates containing furan or tetrahydrofuran moieties” (2007)
